Experimental data: ChEMBL document CHEMBL1129795, “2-Azetidinone cholesterol absorption inhibitors: structure-activity relationships on the heterocyclic nucleus” (1996)

Tests used:
Cricetinae gen. sp. [1] = test: In vivo for cholesterol absorption inhibitory activity using 7-day cholesterol-fed hamster model (expressed as percent change in cholesteryl esters at 50 mg/kg/day); type: functional, Cricetulus griseus
Procedure, shortened: (§1)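 Hamsters were fed a high-cholesterol diet for 7 days and gavaged once daily with compound in 0.2 mL corn oil. On the last day, animals were sacrificed and hepatic and serum lipids were determined. Results are given as percent change in hepatic cholesteryl ester or serum cholesterol concentration versus diet-fed controls gavaged with corn oil without drug.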

Cricetinae gen. sp. [2] = test: In vivo cholesterol absorption inhibitory activity using 7-day cholesterol-fed hamster model (expressed as percent change in serum cholesterol at 50 mg/kg/day); type: functional, Cricetulus griseus; procedure, shortened: as §1

Row | SMILES | Change (Cricetinae gen. sp. [1]) [%] | Change (Cricetinae gen. sp. [2]) [%]
1 | COc1ccc(N2C(=O)[C@@H](CCCc3ccccc3)[C@H]2c2ccc(S)cc2)cc1 | 0 | -19
2 | COc1ccc([C@@H]2[C@H](CCCCCCc3ccccc3)C(=O)N2c2ccc(OC)cc2)cc1 | 0 | -29
3 | COc1ccc([C@@H]2[C@@H](CCCc3ccccc3)C(=O)N2c2cc(F)cc(F)c2)cc1 | -93 | -52
4 | COc1ccc([C@H]2N(c3ccccc3)C(=O)[C@]2(F)CCCc2ccccc2)cc1 | -17 | -10
5 | COc1ccc(N2C(=O)[C@@H](CCCc3ccccc3)[C@H]2c2ccc(OC(C)C)cc2)cc1 | -78 | -28
6 | COc1ccc(N2C(=O)[C@H](CCCc3ccccc3)[C@H]2c2ccc3c(c2)OCO3)cc1 | -19 | 0
7 | COc1ccc([C@@H]2[C@@H](CCCc3ccccc3)C(=O)N2c2ccc(OC)cc2)cc1 [SCH-48461] | -77.5 | -29
8 | COc1ccc(N2C(=O)[C@@H](CCCc3ccccc3)[C@H]2c2ccc3c(c2)OCO3)cc1 | 0 | 0
9 | CCCCOc1ccc([C@@H]2[C@@H](CCCc3ccccc3)C(=O)N2c2ccc(OC)cc2)cc1 | -64 | -34
10 | COc1ccc(N2C(=O)C(CCCc3ccccc3)C2(c2ccc(OC)cc2)c2ccc(OC)cc2)cc1 (stereo not given) | 0 | -9
11 | COc1ccc([C@@H]2[C@@H](CCCc3ccccc3)C(=O)N2c2ccc(SC)cc2)cc1 | -70 | -26
12 | COc1ccc([C@@H]2[C@@H](CCCc3ccccc3)C(=O)N2C23C[C@H]4C[C@@H](C2)C[C@@H](C3)C4)cc1 | 0 | 0
13 | COc1ccc([C@@H]2[C@H](CCCc3ccccc3)C(=O)N2c2ccc(OC)cc2)cc1 | -95 | -45
14 | CC[C@@]1(c2ccccc2)C(=O)N(c2ccc(OC)cc2)[C@@H]1c1ccc(OC)cc1 | -28 | 0
15 | COc1ccc([C@@H]2[C@H](CCCC3CCCCC3)C(=O)N2c2ccc(OC)cc2)cc1 | -28 | 12
16 | COc1ccc([C@@H]2[C@@H](CCCc3ccccc3)C(=O)N2c2ccc(Cl)cc2)cc1 | -93 | -44
17 | COc1ccc(N[C@H](c2ccc(OC)cc2)[C@@H](CCCc2ccccc2)C(=O)O)cc1 | 0 | -8
18 | COc1ccc([C@@H]2[C@@H](CCCc3ccccc3)C(=O)N2Cc2ccccc2)cc1 | 16 | 0

Row | SMILES | Change (Cricetinae gen. sp. [1]) [%] | Change (Cricetinae gen. sp. [2]) [%]
19 | COc1ccc(N2C(=O)[C@H](CCCc3ccccc3)[C@H]2c2ccccc2OC)cc1 | 0 | 0
20 | COc1ccc([C@@H]2[C@@H](CCCCc3ccccc3)C(=O)N2c2ccc(OC)cc2)cc1 | -23 | -8
21 | COc1ccc([C@@H]2[C@H](CCCCc3ccccc3)C(=O)N2c2ccc(OC)cc2)cc1 | -72 | -28
22 | COc1ccc([C@@H]2[C@@H](CCCc3ccccc3)C(=O)N2c2ccc(C)cc2)cc1 | -90 | -38
23 | COc1ccc(N2C(=O)[C@H](CCCc3ccccc3)[C@H]2c2ccc(OC(F)(F)F)cc2)cc1 | -29 | 0
24 | COc1ccc(CN2C(=O)[C@H](CCCc3ccccc3)[C@H]2c2ccc(OC)cc2)cc1 | -26 | 0
25 | COc1ccc([C@@H]2[C@@H](CCCc3ccccc3)C(=O)N2C)cc1 | 0 | 0
26 | O=C1[C@H](CCCc2ccccc2)[C@@H](c2ccc(O)cc2)N1c1ccc(O)cc1 | -90 | -35
27 | COc1ccc(N2C(=O)[C@@H](CCCc3ccccc3)[C@H]2c2ccc(OC)c(OC)c2)cc1 | 0 | 0
28 | COc1ccc(N2C(=O)[C@@H](CCCc3ccccc3)[C@H]2c2ccccc2)cc1 | 0 | 0
29 | COc1ccc(N2C(=O)[C@H](CCCc3ccccc3)[C@H]2c2ccc(S(C)(=O)=O)cc2)cc1 | -75 | -26
30 | COc1ccc([C@@H]2[C@@H](CCCC3CCCCC3)C(=O)N2c2ccc(OC)cc2)cc1 | -47 | -23
31 | COc1ccc([C@@H]2[C@H](CCCCCc3ccccc3)C(=O)N2c2ccc(OC)cc2)cc1 | -70 | -24
32 | COc1ccc(N2C(=O)[C@H](CCCc3ccccc3)[C@H]2c2ccc(OC)cc2OC)cc1 | -78 | -26
33 | COc1ccc([C@@H]2[C@H](C)C(=O)N2c2ccc(OC)cc2)cc1 | 0 | 0
34 | COc1ccc([C@H]2NC(=O)[C@@H]2CCCc2ccccc2)cc1 | 0 | 0
35 | COc1ccc([C@@H]2[C@@H](CCCc3ccccc3)C(=O)N2c2ccc([S+](C)[O-])cc2)cc1 (stereo not given in full) | 0 | -11
